# Sampled rows, rich in hits. Any-hit rate of the full collection: about 2.1%.
# GRK2 aptamer HTS – human GRK2 inhibition via aptamer displacement | P25098 | bead flow cytometry, FAM-aptamer displacement from GRK2 | inhibition of aptamer binding, % at 10 µM | hit rate 0.59% among 330,000;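 active means inhibition of aptamer binding above 40%, roughly 3 SD of noise, on plates passing a quality check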;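 further: median bead fluorescence of bound FAM aptamer so fluorescent compounds give negative values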
# LMPTP block – LMPTP (human) inhibition. P24666. recombinant LMPTP-A, OMFP fluorogenic substrate, fluorescence intensity. inhibition, % at 20 µM. hit rate 0.22% among 360,000;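 active means compounds that cut the enzyme signal by at least half of the control window in the single-dose screen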;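 further: plate controls were DMSO wells with enzyme plus substrate for no effect and substrate without enzyme for full effect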
#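 Test system: LMPTP-A, protein tyrosine phosphatase of low molecular weight; Input: 0.625 nM enzyme; Incubation: 50 min dark incubation at room temperature; Signal: endpoint fluorescence intensity from OMFP dephosphorylation; Read-out basis: % inhibition versus control wells.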
# SUMO1 PPI mod – modulators of human SUMO1-mediated protein-protein interactions; P63165; SUMO1 binding to a labelled peptide, TR-FRET, 1 h; inhibition, % at 20 µM; hit rate 0.33% among 360,000; AID 602429; in the data active means inhibition above about 37%
# DNMT1 inh – inhibitors of human DNMT1; P26358; inhibition (reported as % activation of signal), % at 10 µM; DNMT1 molecular beacon, Hinp1I cleavage, fluorescence; AID 588458; hit rate 0.83% among 360,000; in the data active means inhibition above about 50%
# Scp1 inh – Scp-1 (human) phosphatase inhibition; inhibition, % at 20 µM; Q9GZU7; hit rate 0.88% among 340,000; AID 493091; Recombinant Scp1, phosphopeptide, malachite green phosphate absorbance;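 active means inhibition above about 50% at 20 µM, limit read from the data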;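 further: plate controls were DMSO wells with enzyme for no effect and wells lacking enzyme for full effect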
#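 Incubation: 45 min enzyme reaction at room temperature / System: truncated SCP-1 phosphatase (76-261aa) / Reagent: Phospho 17-mer peptide substrate / Buffer or medium: Acidic Tris acetate buffer with magnesium and detergent / Signal: absorbance at 630 nm / Doses: one concentration, 20 µM, with 1.0% DMSO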
# STEP inh – blocks human striatal-enriched tyrosine phosphatase | inhibition, % at 20 µM | hit rate 0.25% among 360,000 | recombinant STEP, OMFP fluorogenic substrate, fluorescence;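 active means inhibition at 20 µM, scaled per plate between control wells, above about 37%, limit read from the data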;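 further: 0% = DMSO with enzyme and substrate and 100% = substrate only without enzyme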
#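 Test system: STEP tyrosine phosphatase / Reagent: OMFP at 25 µM / Doses: 20 µM, 1% DMSO / Read-out: percent inhibition scaled to no-enzyme and uninhibited-enzyme controls, plate-pattern corrected / Detection: FITC-channel fluorescence of OMFP product / Medium: Bis-Tris buffer pH 6.0, 2.5 mM DTT, 0.005% Tween 20 / Schedule: 20 min at room temperature, dark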
# DNMT1 confirm – confirmation of human DNMT1 inhibitors; shares compounds with DNMT1 inh; DNMT1 molecular beacon HinP1I cleavage, fluorescence; inhibition, % at 10 µM; hit rate 8% among 2,300;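 active means average inhibition of at least 30% in the single-concentration confirmation test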
# Beacon interf – counter-screen for DNMT1 inhibitors: spectral interference; shares compounds with DNMT1 inh; activation (fluorescence interference), % at 10 µM; AID 602387; hit rate 1% among 2,300; DNMT1 molecular beacon spectral interference counterscreen, fluorescence 485/520;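 active means activation of at least 30% at 10 µM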;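 further: DNMT1 catalytic domain with a HinP1I cleavage step and a FAM/dabcyl DNA beacon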
# * hit, by the source's call; . = no result shown.
SMILES,GRK2 aptamer HTS,LMPTP block,SUMO1 PPI mod,DNMT1 inh,Scp1 inh,STEP inh,DNMT1 confirm,Beacon interf
Cc1ccc(-c2nc(C(=O)NCCCN(C)C)cc3c2[nH]c2ccccc23)cc1,0.0,2.7,3.5,56.4*,-1.8,0.3,0.1,-2.1
CNc1ccc(Br)cc(C(=O)/C=C/c2ccc3c(c2)OCO3)c1=O,0.0,40.7,24.9,65.2*,14.7,0.6,1.4,0.6
COc1ccc(CCNC(=O)c2ccc(OCc3c(C)noc3C)cc2)cc1OC,4.0,0.3,-6.0,54.2*,-2.2,-2.8,9.7,8.5
CCn1c2ccccc2c2cc(CN3CCN(S(=O)(=O)Cc4ccccc4)CC3)ccc21,0.0,7.1,-2.8,60.4*,2.4,4.3,1.1,3.4
COc1ccc(Cc2nc3ccc(C(=O)NCc4cc(C)no4)cc3o2)cc1OC,0.0,0.1,0.5,0.3,-7.3,-2.2,.,.
Cc1cc(C)c2nc(N3C(=O)C(O)=C(C(=O)c4ccco4)C3c3ccco3)sc2c1 (stereo not given),4.0,22.6,16.6,57.8*,51.6*,24.2,14.8,-0.7
O=C(/C=C/c1ccc2c(c1)OCO2)NCCS(=O)(=O)N1CCN(c2ccccc2)CC1,.,1.3,1.2,71.2*,.,4.1,6.2,3.7
CCOC(=O)c1cc(-c2ccco2)nn1-c1ccc(C)cc1,2.0,0.4,-1.2,-6.8,-6.9,-3.1,.,.
O=C(CN1C(=O)S/C(=C/c2cccs2)C1=O)N1CCCC1,0.0,-0.2,-31.7,1.7,-10.2,-0.9,.,.
CC(=O)Nc1ccc(N/C(C)=C/C(=O)c2cccnc2)cc1,4.0,-1.1,-3.3,5.2,-1.4,1.8,.,.
COc1ccccc1CNC(=O)/C=C/c1ccc(Br)o1,0.0,46.0,72.2*,90.7*,-0.7,4.9,4.8,-0.6
O=C(Cn1nnc(-c2ccccc2)n1)NNC(=O)c1ccccc1,3.0,-1.0,0.9,2.7,-0.3,-0.3,.,.
CC1(C(=O)Nc2ccc3c(c2)OCO3)Cc2c(-c3cccc(C(N)=O)c3)ccnc2O1 (stereo not given),.,-1.4,0.7,4.0,.,-4.5,.,.
O=C(Nc1ccc(F)cc1)C(CCc1ccccc1)N1CCN(Cc2c(F)cccc2Cl)CC1 (stereo not given),.,3.8,-1.9,.,.,.,.,.
C[C@@H]1CN([C@H](C)CO)C(=O)CCCn2cc(nn2)CO[C@H]1CN(C)C(=O)Nc1ccccc1C(F)(F)F,.,-0.6,5.3,3.1,.,1.0,.,.
O=C(CSc1nnnn1-c1ccccc1)NC(=O)NCc1ccco1,1.0,30.1,26.6,68.2*,42.2,-2.2,-0.4,-0.7
Nc1nc2ccccc2cc1C(=O)NCCCCc1ccccc1,.,1.0,0.6,.,.,.,.,.
COc1ccc2sc3c(=O)[nH]c4ccccc4c3c2c1,1.0,1.3,6.8,58.0*,-4.6,3.1,4.8,3.7
Cc1ccc(CNC(=O)c2nnn(CC(=O)Nc3cccc(C)c3C)c2N)cc1,0.0,23.1,2.0,61.5*,-3.5,0.4,12.1,-2.9
COc1ccc(S(=O)(=O)/N=C2/NC(=O)/C(=C/c3ccco3)S2)cc1,4.0,0.6,25.0,64.2*,19.6,3.7,0.0,-1.1
COc1cccc(-c2oc3c(c2C#CC2(N)CCCCC2)C(O)CCC3)c1 (stereo not given),.,0.8,-10.0,.,.,.,.,.
CC(=O)Nc1ccc(C(=O)N2CCCC(c3cc(C(=O)NCc4cccnc4)no3)C2)cc1 (stereo not given),.,0.6,-4.5,1.0,.,-0.5,.,.
CC(=O)c1ccc(N=Cc2c(O)n(-c3cc(Cl)ccc3N3CCOCC3)c(=O)c3ccccc23)cc1,0.0,4.2,-7.8,86.2*,-13.9,7.1,3.5,5.4
O=C(NCc1cc(Cl)cc(Cl)c1)c1ccc2sc([C@H]3C[C@H](O)[C@@H](CO)O3)nc2c1,.,-0.7,7.3,-9.0,.,-0.8,.,.
Cc1cc(/C=C2\SC(=S)NC2=O)c(C)n1C1CC1,1.0,3.1,10.0,65.9*,-4.7,1.1,5.0,1.5
SMILES,GRK2 aptamer HTS,LMPTP block,SUMO1 PPI mod,DNMT1 inh,Scp1 inh,STEP inh,DNMT1 confirm,Beacon interf
CC(=O)NC(CC(=O)NC(C)c1ccc(Cl)cc1Cl)c1ccccc1 (stereo not given),3.0,-1.4,0.7,67.9*,-4.2,-0.9,-0.2,1.5
COc1ccc2nc(/C(C#N)=C\c3ccc(Oc4ccc([N+](=O)[O-])cn4)cc3)[nH]c2c1,0.0,3.2,-3.4,57.3*,-2.7,2.5,1.9,2.2
c1ccc(OCCCCn2cnc3ccccc32)cc1,1.0,0.2,-0.8,73.7*,1.1,2.6,2.5,4.9
O=c1[nH]c(CSc2nnc(Nc3ccccc3)s2)nc2ccccc12,2.0,-0.4,-2.9,14.4,-8.4,-1.1,.,.
CC(=O)c1sc(NC(=O)c2ccc(Cl)cc2)nc1C,3.0,-0.3,-11.2,8.7,-5.4,0.0,.,.
COc1ccc(C(=O)C(=O)N2CCC(c3ccccc3)CC2)cn1,.,-1.5,-3.9,.,.,.,.,.
CCOc1cc(/C=C\c2nc(O)c([N+](=O)[O-])c(=O)[nH]2)ccc1OC(C)C,0.0,-1.4,-11.8,3.6,-1.6,0.5,.,.
CSc1ccc(/C=C(/NC(=O)c2ccc(C)cc2)C(=O)Nc2cccc(C)c2)cc1,0.0,0.0,1.0,54.7*,-2.7,1.3,0.1,2.4
COC(=O)[C@@]1(C)CC[C@]2(C)CC[C@@]3(C)C(=CC(=O)C4[C@@]5(C)CC[C@H](O)C(C)(C)[C@@H]5CC[C@]43C)[C@H]2C1 (stereo not given in full),0.0,0.6,-4.8,53.3*,-0.5,-0.1,-0.8,2.4
N#C/C(=C\c1ccc(-c2ccccc2Cl)o1)C(=O)Nc1nc2ccccc2s1,3.0,4.0,12.9,87.9*,-2.7,0.8,12.3,-6.7
COc1ccccc1CCn1cnc(Cc2ccccc2)c1C(C)C,.,-0.3,4.8,.,.,.,.,.
COc1ccc(-n2c(NC(=O)c3ccco3)c(C#N)c3nc4ccccc4nc32)cc1,1.0,8.2,33.5,13.2,-1.9,-1.3,.,.
Cc1cc(C(=O)Nc2cc(C)on2)on1,0.0,-0.3,7.8,80.8*,-1.2,-3.6,5.9,0.8
COc1ccc(CNC(=O)C2CC(c3ccccc3C(F)(F)F)=NO2)cc1 (stereo not given),4.0,-0.3,4.6,72.0*,-3.5,-0.5,7.0,6.1
O=C(O)c1ccc(N/N=C/C=C/c2ccc([N+](=O)[O-])o2)cc1,91.0*,20.0,-40.8,72.2*,57.5*,43.4*,9.0,2.8
